This is an account of results in ChEMBL document CHEMBL1134977, “Design and synthesis of ethyl pyrrolidine-5,5-trans-lactams as inhibitors of hepatitis C virus NS3/4A protease” (Bioorg Med Chem Lett, 2002).

Molecules are shown by their SMILES. Residues, ends and D or L forms follow the SMILES beside them. *: point of attachment. X1 = CCC1C(=O)N(S(C)(=O)=O)[C@H]2CCN(*)[C@H]12

Experiment [1] deals with T1, Hepatitis C virus serine protease, NS3/NS4A (Hepatitis C virus, UniProt A3EZI9+D2K2A8). In words: Inhibitory concentration against hepatitis C virus NS3/4A protease on 18 h pre-incubation in fluorogenic assay. It counts as protein-complex assay, Hepacivirus hominis. Summed up: (§1)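 Fluorogenic assay with full-length NS3/4A protein at 20 nM (NS3:4A 1:1). Substrate was Abz-E-D-V-V-P-C-S-M-S-(3-NO2)-Y-H at 25 µM (Km 5 µM). Compound was pre-incubated with enzyme for 4 or 18 h before substrate addition.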

The target in experiment [2] is T2, Hepatitis C virus serine protease, NS3/NS4A (Hepatitis C virus) (UniProt D2K2A8+A3EZI9). In words: Compound was tested for inhibition of hepatitis C virus NS3/4A protease at 100 uM 2 hr pre-incubation in chromogenic assay. The format is protein-complex assay. Particulars: Hepacivirus hominis.
Experiment [3] deals with T1, Hepatitis C virus serine protease, NS3/NS4A. In words: Inhibitory concentration against hepatitis C virus NS3/4A protease on 18 hr preincubation in chromogenic assay. The format is protein-complex assay, Hepacivirus hominis. Summed up:
(§2)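 Chromogenic read-out with the NS3 protease domain at 0.56 µM and synthetic 18-mer NS4A cofactor peptide at 0.8 µM. Substrate was Ac-E-D-V-V-P-C-pNO2 anilide at 1.5 mM (Km 1.85 mM). Compound was pre-incubated with enzyme for 2, 4 or 18 h before substrate addition.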

The target is the same in experiment [4]. In words: Inhibitory concentration against hepatitis C virus NS3/4A protease on 4 hr pre-incubation in fluorogenic assay. It counts as protein-complex assay, Hepacivirus hominis. Summed up:
as §1

Experiment [5] shares this target. In words: Inhibitory concentration against hepatitis C virus NS3/4A protease on 4 hr pre-incubation in chromogenic assay. It counts as protein-complex assay, Hepacivirus hominis. The method in brief:
as §2

Experiment [6] shares this target. In words: Inhibitory concentration against hepatitis C virus NS3/4A protease on 2 hr pre-incubation in chromogenic assay. It counts as protein-complex assay, Hepacivirus hominis. The method in brief: as §2
Experiment [7] has as its target T2, Hepatitis C virus serine protease, NS3/NS4A (Hepatitis C virus). In words: Inhibitory concentration against hepatitis C virus NS3/4A protease on 18 h pre-incubation in chromogenic assay. It counts as protein-complex assay. The arrangement: concentration or dose not given beside the values. As to conditions: Hepacivirus hominis; concentration not given here. Summed up:
as §2

T1 sequence (D2K2A8 whole entry): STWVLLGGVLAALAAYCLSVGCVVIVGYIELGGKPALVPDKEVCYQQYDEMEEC
T1 sequence (A3EZI9 whole entry): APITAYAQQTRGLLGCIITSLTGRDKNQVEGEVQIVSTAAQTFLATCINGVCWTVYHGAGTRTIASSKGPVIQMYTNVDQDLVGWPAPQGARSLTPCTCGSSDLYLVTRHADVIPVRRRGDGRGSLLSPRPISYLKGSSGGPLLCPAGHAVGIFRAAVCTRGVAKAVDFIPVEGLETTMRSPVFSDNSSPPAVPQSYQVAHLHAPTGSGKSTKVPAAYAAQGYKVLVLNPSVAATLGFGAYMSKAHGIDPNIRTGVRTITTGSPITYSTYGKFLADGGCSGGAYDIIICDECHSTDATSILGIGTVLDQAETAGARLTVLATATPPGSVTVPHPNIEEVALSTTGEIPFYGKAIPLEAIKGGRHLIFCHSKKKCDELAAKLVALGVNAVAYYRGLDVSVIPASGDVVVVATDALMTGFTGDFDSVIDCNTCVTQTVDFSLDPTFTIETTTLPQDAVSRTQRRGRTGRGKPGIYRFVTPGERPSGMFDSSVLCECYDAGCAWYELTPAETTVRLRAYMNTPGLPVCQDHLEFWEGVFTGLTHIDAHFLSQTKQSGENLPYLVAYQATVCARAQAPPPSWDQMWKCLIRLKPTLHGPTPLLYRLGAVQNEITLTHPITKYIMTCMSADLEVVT

With `CCC1C(=O)N(S(C)(=O)=O)[C@H]2CCN(C(=O)[C@@H](NC(=O)OC(C)(C)C)C(C)C)C12` (single isomer, unassigned), the half-maximal inhibitory concentration (IC50) came out at 140 µM in experiment [1], 27 µM in experiment [3], 182 µM in experiment [4] and 62 µM in experiment [5]. The molecule also came in with an inhibition in experiment [2] of 52%.

`CCC1C(=O)N(S(C)(=O)=O)[C@H]2CCN(C(=O)[C@@H](NC(=O)[C@@H](NC(=O)[C@H](CC(=O)O)NC(=O)[C@H](CCC(=O)O)NC(C)=O)C(C)C)C(C)C)[C@H]12` (stereo partly specified) (Ac-EDVV-X1): the IC50 is 284 µM in experiment [1]; 19 µM in experiment [3]; over 400 µM in experiment [4]; 69 µM in experiment [5]; 69 µM in experiment [6].

As for `CCC1C(=O)N(S(C)(=O)=O)[C@H]2CCN(C(=O)[C@@H](NC(=O)[C@@H](NC(C)=O)C(C)C)C(C)C)[C@H]12` (stereo partly specified), the inhibition in experiment [2] came out at 21%; in experiment [7], 45%.

On to `CCC1C(=O)N(S(C)(=O)=O)[C@H]2CCN(C(=O)CNC(=O)[C@@H](NC(=O)[C@H](CC(=O)O)NC(=O)[C@H](CCC(=O)O)NC(C)=O)C(C)C)[C@H]12` (stereo partly specified) (Ac-EDVG-X1), for which the values for the inhibition in experiment [2] and in experiment [7] were 10% and 24%, respectively.

As for `CCC1C(=O)N(S(C)(=O)=O)[C@H]2CCN(C(=O)C(NC(=O)[C@@H](NC(=O)[C@H](CC(=O)O)NC(=O)[C@H](CCC(=O)O)NC(C)=O)C(C)C)C(C)C)[C@H]12` (single isomer, unassigned), the results for the inhibition in experiment [2] and in experiment [7] were 24% and 85%, respectively.

Turning to `CC[C@@H]1C(=O)N(C(C)=O)[C@H]2CCN(C(=O)[C@@H](NC(=O)OC(C)(C)C)C(C)C)[C@H]12`, the IC50 worked out at 194 µM in experiment [1], 45 µM in experiment [3], 193 µM in experiment [4] and 88 µM in experiment [5].

Regarding `CC[C@H]1C(=O)N(S(C)(=O)=O)[C@H]2CCN(C(=O)[C@@H](NC(=O)OC(C)(C)C)C(C)C)[C@H]12`, the IC50 in experiment [1] turned out to be 172 µM; in experiment [3] it was 28 µM; in experiment [4], 341 µM; in experiment [5], 99 µM.

As to `CCC1C(=O)N(S(C)(=O)=O)[C@H]2CCN(C(=O)[C@@H](NC(=O)[C@@H](NC(=O)[C@H](CC(=O)O)NC(C)=O)C(C)C)C(C)C)[C@H]12` (stereo partly specified), the values for the inhibition in experiment [2] and in experiment [7] were 68% and 94%, respectively.

Consider `CC[C@@H]1C(=O)N(S(C)(=O)=O)[C@H]2CCN(C(=O)[C@@H](NC(=O)OC(C)(C)C)C(C)C)[C@H]12`, for which the IC50 was determined as 22 µM in experiment [3] and 30 µM in experiment [5].

For the molecule `CCC1C(=O)N(S(C)(=O)=O)[C@H]2CCN(C(=O)[C@@H](N)C(C)C)[C@H]12` (stereo partly specified), the inhibition in experiment [2] amounted to 11%; in experiment [7], 41%.

`CCC1C(=O)N(S(C)(=O)=O)[C@H]2CCN(C(=O)[C@@H]3CCCN3C(=O)[C@@H](NC(=O)[C@H](CC(=O)O)NC(=O)[C@H](CCC(=O)O)NC(C)=O)C(C)C)[C@H]12` (stereo partly specified) (Ac-EDVP-X1): the figures for the inhibition in experiment [2] and in experiment [7] were 5% and 11%, respectively.

Consider `CC[C@H]1C(=O)N(C(C)=O)[C@H]2CCN(C(=O)[C@@H](NC(=O)OC(C)(C)C)C(C)C)[C@H]12`, for which the 50% inhibitory concentration (IC50) is 447 µM in experiment [1], 147 µM in experiment [3], 216 µM in experiment [4] and over 400 µM in experiment [5].
